According to ChEMBL document CHEMBL1921697, “Antifungal activity of 2α,3β-functionalized steroids stereoselectively increases with the addition of oligosaccharides” (Bioorg Med Chem Lett, 2011):
≈ marks a conversion by molar mass, not a printed value.

What was measured:
[1] = tested on: Nakaseomyces glabratus; assay: Antifungal activity against Candida glabrata ATCC 48435 assessed as growth inhibition after 48 hrs by broth microdilution relative to control; assay type: functional
How it was run: (§1)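 Broth microdilution against yeast; incubation at 35 °C for 48 h. Growth read by visual turbidity versus antifungal-free control wells and by absorbance at 530 nm. MIC₅₀ taken as the lowest level giving a prominent visual decrease in turbidity plus >50% growth reduction versus no-antifungal controls. Values in µg/mL; partial inhibition (e.g. 25%) noted where below threshold.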

[2] = tested on: Candida albicans; assay: Antifungal activity against Candida albicans ATCC 10231 assessed as growth inhibition after 48 hrs by broth microdilution relative to control; assay type: functional; how it was run: as §1
[3] = tested on: Cryptococcus neoformans; assay: Antifungal activity against Cryptococcus neoformans ATCC 36556 assessed as growth inhibition after 48 hrs by broth microdilution relative to control; assay type: functional; how it was run: as §1
[4] = tested on: Nakaseomyces glabratus; assay: Antifungal activity against Candida glabrata ATCC 48435 after 48 hrs by broth microdilution technique; assay type: functional; details: ATCC 48435, 48 h; how it was run: as §1
[5] = tested on: Cryptococcus neoformans; assay: Antifungal activity against Cryptococcus neoformans ATCC 36556 after 48 hrs by broth microdilution technique; assay type: functional; details: ATCC 36556, 48 h; how it was run: as §1
[6] = tested on: Vero; assay: Cytotoxicity against african green monkey Vero cells after 24 hrs by MTT assay; assay type: cell-based; details: chlorocebus sabaeus
How it was run: (§2)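 Tetrazolium (MTT-type) proliferation assay on noncancerous Vero and rabbit skin cells. Compounds diluted in media to 200, 100, 50 and 25 µg/ml; 24 h exposure at 37 °C, 5% CO₂. Dye added for 1–4 h, then stop solution 1 h at room temperature; formazan read at 570 nm. Viability given as % of 1% DMSO no-drug wells; saponin as cell-death control; triplicate, mean ± SD.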

[7] = Cytotoxicity against Sylvilagus floridanus CCL68 cells after 24 hrs by MTT assay; assay type: cell-based; how it was run: as §2

| SMILES | growth inhibition (GI) [1] [%] | growth inhibition (GI) [2] [%] | growth inhibition (GI) [3] [%] | MIC50 [4] [µg/mL] | MIC50 [5] [µg/mL] | Activity [6] | Activity [7] |
| --- | --- | --- | --- | --- | --- | --- | --- |
| CC(C)CCC[C@@H](C)[C@H]1CC[C@H]2[C@@H]3CC[C@H]4C[C@@H](O[C@@H]5O[C@H](CO)[C@@H](O)[C@H](O)[C@H]5O)[C@H](O)C[C@]4(C)[C@H]3CC[C@]12C | <50 | <50 | <50 |  |  |  |  |
| CC(C)CCC[C@@H](C)[C@H]1CC[C@H]2[C@@H]3CC[C@H]4C[C@@H](O[C@@H]5O[C@H](CO)[C@@H](O[C@@H]6O[C@H](CO)[C@@H](O)[C@H](O)[C@H]6O)[C@H](O)[C@H]5O)[C@H](O)C[C@]4(C)[C@H]3CC[C@]12C |  | <50 |  | 8 (≈ 11 µM) | 4 (≈ 5.49 µM) | Toxic | Toxic |
| CC(C)CCC[C@@H](C)[C@H]1CC[C@H]2[C@@H]3CC[C@H]4C[C@@H](O[C@H]5O[C@H](CO)[C@@H](O)[C@H](O)[C@H]5O)CC[C@]4(C)[C@H]3CC[C@]12C | <50 | <50 | <50 |  |  |  |  |
| C[C@@H]1CC[C@]2(C[C@H]3C[C@H]4[C@@H]5CC[C@H]6C[C@@H](O[C@@H]7O[C@H](CO)[C@@H](O[C@@H]8O[C@H](CO)[C@@H](O)[C@H](O)[C@H]8O)[C@H](O)[C@H]7O)[C@H](O)C[C@]6(C)[C@H]5CC[C@]4(C)[C@H]3[C@@H]2C)OC1 |  |  |  |  |  | Non-toxic | Non-toxic |
| CC(C)CCC[C@@H](C)[C@H]1CC[C@H]2[C@@H]3CC[C@H]4C[C@@H](O)[C@H](O)C[C@]4(C)[C@H]3CC[C@]12C | <50 | <50 | 25 |  | 32 (≈ 79.1 µM) |  |  |
| C[C@@H]1CC[C@]2(C[C@H]3C[C@H]4[C@@H]5CC[C@H]6C[C@@H](O[C@H]7O[C@H](CO)[C@@H](O[C@H]8O[C@H](CO)[C@@H](O)[C@H](O)[C@H]8O)[C@H](O)[C@H]7O)[C@H](O)C[C@]6(C)[C@H]5CC[C@]4(C)[C@H]3[C@@H]2C)OC1 | <50 | <50 | <50 |  |  |  |  |
| CC(C)CCC[C@@H](C)[C@H]1CC[C@H]2[C@@H]3CC[C@H]4C[C@@H](O[C@@H]5O[C@H](CO)[C@@H](O[C@@H]6O[C@H](CO)[C@@H](O)[C@H](O)[C@H]6O)[C@H](O)[C@H]5O)CC[C@]4(C)[C@H]3CC[C@]12C |  | <50 |  | > 125 | > 125 |  |  |
| CC(C)CCC[C@@H](C)[C@H]1CC[C@H]2[C@@H]3CC[C@H]4C[C@@H](O[C@H]5O[C@H](CO)[C@@H](O)[C@H](O)[C@H]5O)[C@H](O)C[C@]4(C)[C@H]3CC[C@]12C | <50 | <50 | <50 |  |  |  |  |
| CC(C)CCC[C@@H](C)[C@H]1CC[C@H]2[C@@H]3CC[C@H]4C[C@@H](O[C@@H]5O[C@H](CO)[C@@H](O)[C@H](O)[C@H]5O)CC[C@]4(C)[C@H]3CC[C@]12C | <50 | <50 | <50 |  |  |  |  |
| C[C@@H]1CC[C@]2(C[C@H]3C[C@H]4[C@@H]5CC[C@H]6C[C@@H](O[C@@H]7O[C@H](CO)[C@@H](O)[C@H](O)[C@H]7O)[C@H](O)C[C@]6(C)[C@H]5CC[C@]4(C)[C@H]3[C@@H]2C)OC1 | <50 | <50 | <50 |  |  |  |  |
| C[C@@H]1CC[C@@]2(OC1)O[C@H]1C[C@H]3[C@@H]4CC[C@H]5C[C@@H](O[C@H]6O[C@H](CO)[C@@H](O)[C@H](O)[C@H]6O)[C@H](O)C[C@]5(C)[C@H]4CC[C@]3(C)[C@H]1[C@@H]2C | <50 | <50 | <50 |  |  |  |  |
| CC(C)CCC[C@@H](C)[C@H]1CC[C@H]2[C@@H]3CC[C@H]4C[C@@H](O[C@H]5O[C@H](CO)[C@@H](O[C@H]6O[C@H](CO)[C@@H](O)[C@H](O)[C@H]6O)[C@H](O)[C@H]5O)[C@H](O)C[C@]4(C)[C@H]3CC[C@]12C | <50 | <50 | <50 |  |  |  |  |
| CC(C)CCC[C@@H](C)[C@H]1CC[C@H]2[C@@H]3CC[C@H]4C[C@@H](O)CC[C@]4(C)[C@H]3CC[C@]12C | <50 | <50 | <50 |  |  |  |  |
| CC(C)CCC[C@@H](C)[C@H]1CC[C@H]2[C@@H]3CC[C@H]4C[C@@H](O[C@H]5O[C@H](CO)[C@@H](O[C@H]6O[C@H](CO)[C@@H](O)[C@H](O)[C@H]6O)[C@H](O)[C@H]5O)CC[C@]4(C)[C@H]3CC[C@]12C | <50 | <50 | <50 |  |  |  |  |
| CC(C)CCC[C@@H](C)[C@H]1CC[C@H]2[C@@H]3CC[C@H]4C[C@@H](O[C@@H]5O[C@H](CO)[C@@H](O[C@H]6O[C@H](CO)[C@@H](O)[C@H](O)[C@H]6O)[C@H](O)[C@H]5O)[C@H](O)C[C@]4(C)[C@H]3CC[C@]12C | <50 | <50 |  |  | 32 (≈ 43.9 µM) |  |  |
| CC(C)CCC[C@@H](C)[C@H]1CC[C@H]2[C@@H]3CC[C@H]4C[C@@H](O[C@@H]5O[C@H](CO)[C@@H](O[C@H]6O[C@H](CO)[C@@H](O)[C@H](O)[C@H]6O)[C@H](O)[C@H]5O)CC[C@]4(C)[C@H]3CC[C@]12C |  | <50 |  | 4 (≈ 5.61 µM) | 4 (≈ 5.61 µM) | Non-toxic | Non-toxic |
